Reference: ChEMBL document CHEMBL3525900, “Pharmacokinetics, distribution, and metabolism of [14C]sunitinib in rats, monkeys, and humans” (Drug Metab Dispos, 2012)

Key:
[1] = Drug excretion in feces of female cynomolgus monkey treated with [14C]sunitinib at 6 mg/kg, po administered as single dose by liquid scintillation counting; assay type: ADME, organism-based, Macaca fascicularis; design: dose 6 mg/kg, dosed compound name [14C]Sunitinib, route oral; settings: in vivo
Procedure, shortened: (§1)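 Cynomolgus monkeys given one oral gavage dose of [14C]sunitinib L-malate, 6 mg/kg (37 µCi/kg). Urine collected at 0-4, 4-8 and 8-24 h, feces at 0-8 and 8-24 h, then both daily to 14 days; samples stored at -80 °C. Duplicate urine aliquots counted by liquid scintillation; homogenized feces combusted before counting.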

[2] = Drug excretion in feces of male cynomolgus monkey treated with [14C]sunitinib at 6 mg/kg, po administered as single dose by liquid scintillation counting; assay type: ADME, organism-based, Macaca fascicularis; design: dose 6 mg/kg, dosed compound name [14C]Sunitinib, route oral; settings: in vivo; procedure, shortened: as §1
[3] = Drug excretion in feces of human treated with [14C]sunitinib at 50 mg, po administered as single dose by liquid scintillation counting; settings: in vivo
[4] = Drug excretion in feces of female Sprague-Dawley rat treated with [14C]sunitinib at 5 mg/kg, iv administered as single dose by liquid scintillation counting; assay type: ADME, organism-based; design: dose 5 mg/kg, dosed compound name [14C]Sunitinib, route intravenous; settings: in vivo
Procedure, shortened: (§2)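 Five female rats given a single tail-vein bolus of [14C]sunitinib L-malate, 5 mg/kg free base equivalents (50 µCi/kg). Urine and feces collected over 0-72 h into dry-ice cooled containers. Urine counted directly by liquid scintillation; feces homogenized and combusted in oxygen before counting. Expired air also monitored.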

[5] = Drug excretion in urine of female Sprague-Dawley rat treated with [14C]sunitinib at 5 mg/kg, iv administered as single dose by liquid scintillation counting; assay type: ADME, organism-based; design: dose 5 mg/kg, dosed compound name [14C]Sunitinib, route intravenous; settings: in vivo; procedure, shortened: as §2
[6] = Drug excretion in urine of female cynomolgus monkey treated with [14C]sunitinib at 6 mg/kg, po administered as single dose by liquid scintillation counting; assay type: ADME, organism-based, Macaca fascicularis; design: dose 6 mg/kg, dosed compound name [14C]Sunitinib, route oral; settings: in vivo; procedure, shortened: as §1
Rattus norvegicus [7] = assay: Cmax in female Sprague-Dawley rat plasma treated with [14C]sunitinib at 15 mg/kg, po administered as single dose by LC/MS/MS analysis; assay type: ADME, organism-based; design: dose 15 mg/kg, dosed compound name [14C]Sunitinib, route oral; settings: in vivo
Procedure, shortened: (§3)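 Single dose of [14C]sunitinib L-malate as free base, 50 µCi/kg. IV dose was 5 mg/kg by tail vein in 5 females. Oral dose was 15 mg/kg by gavage in 3 females and 3 males. Total radioactivity was by scintillation counting. […] Cmax was read from raw data, t½ by log-linear regression, AUC by linear trapezoidal rule.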

Rattus norvegicus [8] = assay: Tmax in female Sprague-Dawley rat plasma treated with [14C]sunitinib at 15 mg/kg, po administered as single dose by LC/MS/MS analysis; assay type: ADME, organism-based; design: dose 15 mg/kg, dosed compound name [14C]Sunitinib, route oral; settings: in vivo
Rattus norvegicus [9] = assay: AUC (0 to infinity) in female Sprague-Dawley rat plasma treated with [14C]sunitinib at 15 mg/kg, po administered as single dose by LC/MS/MS analysis; assay type: ADME, organism-based; design: time infinity, dose 15 mg/kg, dosed compound name [14C]Sunitinib, route oral; settings: in vivo; procedure, shortened: as §3
Rattus norvegicus [10] = assay: Apparent terminal half life in female Sprague-Dawley rat plasma treated with [14C]sunitinib at 15 mg/kg, po administered as single dose by LC/MS/MS analysis; assay type: ADME, organism-based; design: dose 15 mg/kg, dosed compound name [14C]Sunitinib, route oral; settings: in vivo; procedure, shortened: as §3
Rattus norvegicus [11] = assay: Cmax in male Sprague-Dawley rat plasma treated with [14C]sunitinib at 15 mg/kg, po administered as single dose by LC/MS/MS analysis; assay type: ADME, organism-based; design: dose 15 mg/kg, dosed compound name [14C]Sunitinib, route oral; settings: in vivo; procedure, shortened: as §3
Rattus norvegicus [12] = assay: Tmax in male Sprague-Dawley rat plasma treated with [14C]sunitinib at 15 mg/kg, po administered as single dose by LC/MS/MS analysis; assay type: ADME, organism-based; design: dose 15 mg/kg, dosed compound name [14C]Sunitinib, route oral; settings: in vivo
Rattus norvegicus [13] = assay: AUC (0 to infinity) in male Sprague-Dawley rat plasma treated with [14C]sunitinib at 15 mg/kg, po administered as single dose by LC/MS/MS analysis; assay type: ADME, organism-based; design: time infinity, dose 15 mg/kg, dosed compound name [14C]Sunitinib, route oral; settings: in vivo; procedure, shortened: as §3
Rattus norvegicus [14] = assay: Apparent terminal half life in male Sprague-Dawley rat plasma treated with [14C]sunitinib at 15 mg/kg, po administered as single dose by LC/MS/MS analysis; assay type: ADME, organism-based; design: dose 15 mg/kg, dosed compound name [14C]Sunitinib, route oral; settings: in vivo; procedure, shortened: as §3
Rattus norvegicus [15] = assay: Cmax in female Sprague-Dawley rat plasma treated with [14C]sunitinib at 5 mg/kg, iv administered as single dose by LC/MS/MS analysis; assay type: ADME, organism-based; design: dose 5 mg/kg, dosed compound name [14C]Sunitinib, route intravenous; settings: in vivo; procedure, shortened: as §3
Rattus norvegicus [16] = assay: Tmax in female Sprague-Dawley rat plasma treated with [14C]sunitinib at 5 mg/kg, iv administered as single dose by LC/MS/MS analysis; assay type: ADME, organism-based; design: dose 5 mg/kg, dosed compound name [14C]Sunitinib, route intravenous; settings: in vivo
Rattus norvegicus [17] = assay: AUC (0 to infinity) in female Sprague-Dawley rat plasma treated with [14C]sunitinib at 5 mg/kg, iv administered as single dose by LC/MS/MS analysis; assay type: ADME, organism-based; design: time infinity, dose 5 mg/kg, dosed compound name [14C]Sunitinib, route intravenous; settings: in vivo; procedure, shortened: as §3
Homo sapiens [18] = assay: Cmax in human plasma treated with [14C]sunitinib at 50 mg, po administered as single dose by LC/MS/MS analysis; assay type: ADME, organism-based; design: dose 50 mg, route oral, dosed compound name [14C]Sunitinib; settings: in vivo
Procedure, shortened: (§4)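 Open-label phase I study in 8 subjects given one 50 mg oral dose of [14C]sunitinib (100 µCi). Plasma total radioactivity was counted by scintillation on triplicate 0.25 mL aliquots. Sunitinib was quantified by LC-MS-MS. Noncompartmental analysis: Cmax read directly, terminal t½ = ln(2)/slope of the log-concentration regression, AUC by linear trapezoidal rule to the last detectable concentration.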

Homo sapiens [19] = assay: Tmax in human plasma treated with [14C]sunitinib at 50 mg, po administered as single dose by LC/MS/MS analysis; assay type: ADME, organism-based; design: dosed compound name [14C]Sunitinib; settings: in vivo
Homo sapiens [20] = assay: AUC (0 to infinity) in human plasma treated with [14C]sunitinib at 50 mg, po administered as single dose by LC/MS/MS analysis; assay type: ADME, organism-based; design: dose 50 mg, time infinity, route oral, dosed compound name [14C]Sunitinib; settings: in vivo; procedure, shortened: as §4
Homo sapiens [21] = assay: Terminal half life in human plasma treated with [14C]sunitinib at 50 mg, po administered as single dose by LC/MS/MS analysis; assay type: ADME, organism-based; design: dosed compound name [14C]Sunitinib; settings: in vivo
Cynomolgus monkey [22] = assay: Cmax in female cynomolgus monkey plasma treated with [14C]sunitinib at 6 mg/kg, po administered as single dose by LC/MS/MS analysis; assay type: ADME, organism-based, Macaca fascicularis; design: dose 6 mg/kg, dosed compound name [14C]Sunitinib, route oral; settings: in vivo
Procedure, shortened: (§5)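 Cynomolgus monkeys of both sexes received one oral gavage of [14C]sunitinib L-malate at 6 mg/kg (37 µCi/kg). Femoral-vein blood was taken into heparin from 0.5 to 336 h. Plasma was kept cold and protected from light, then stored at -80 °C. Total radioactivity was by scintillation counting and sunitinib by methanol-extraction LC-MS-MS. Cmax was from raw data, t½ from the log-linear terminal slope, AUC(0-∞) by linear trapezoidal rule.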

Cynomolgus monkey [23] = assay: Tmax in female cynomolgus monkey plasma treated with [14C]sunitinib at 6 mg/kg, po administered as single dose by LC/MS/MS analysis; assay type: ADME, organism-based, Macaca fascicularis; design: dose 6 mg/kg, dosed compound name [14C]Sunitinib, route oral; settings: in vivo
Cynomolgus monkey [24] = assay: AUC (0 to infinity) in female cynomolgus monkey plasma treated with [14C]sunitinib at 6 mg/kg, po administered as single dose by LC/MS/MS analysis; assay type: ADME, organism-based, Macaca fascicularis; design: time infinity, dose 6 mg/kg, dosed compound name [14C]Sunitinib, route oral; settings: in vivo; procedure, shortened: as §5
Cynomolgus monkey [25] = assay: Terminal half life in female cynomolgus monkey plasma treated with [14C]sunitinib at 6 mg/kg, po administered as single dose by LC/MS/MS analysis; assay type: ADME, organism-based, Macaca fascicularis; design: dose 6 mg/kg, dosed compound name [14C]Sunitinib, route oral; settings: in vivo
Cynomolgus monkey [26] = assay: Cmax in male cynomolgus monkey plasma treated with [14C]sunitinib at 6 mg/kg, po administered as single dose by LC/MS/MS analysis; assay type: ADME, organism-based, Macaca fascicularis; design: dose 6 mg/kg, dosed compound name [14C]Sunitinib, route oral; settings: in vivo; procedure, shortened: as §5
Cynomolgus monkey [27] = assay: Tmax in male cynomolgus monkey plasma treated with [14C]sunitinib at 6 mg/kg, po administered as single dose by LC/MS/MS analysis; assay type: ADME, organism-based, Macaca fascicularis; design: dose 6 mg/kg, dosed compound name [14C]Sunitinib, route oral; settings: in vivo
Cynomolgus monkey [28] = assay: AUC (0 to infinity) in male cynomolgus monkey plasma treated with [14C]sunitinib at 6 mg/kg, po administered as single dose by LC/MS/MS analysis; assay type: ADME, organism-based, Macaca fascicularis; design: time infinity, dose 6 mg/kg, dosed compound name [14C]Sunitinib, route oral; settings: in vivo; procedure, shortened: as §5
Cynomolgus monkey [29] = assay: Terminal half life in male cynomolgus monkey plasma treated with [14C]sunitinib at 6 mg/kg, po administered as single dose by LC/MS/MS analysis; assay type: ADME, organism-based, Macaca fascicularis; design: dose 6 mg/kg, dosed compound name [14C]Sunitinib, route oral; settings: in vivo
[30] = Retention time of compound by LC/MS/MS analysis; assay type: physicochemical; design: dosed compound name [14C]Sunitinib
Rattus norvegicus [31] = assay: Apparent terminal half life in female Sprague-Dawley rat plasma treated with [14C]sunitinib at 5 mg/kg, iv administered as single dose by LC/MS/MS analysis; assay type: ADME, organism-based; design: dose 5 mg/kg, dosed compound name [14C]Sunitinib, route intravenous; settings: in vivo; procedure, shortened: as §3
[32] = Drug excretion in urine of male cynomolgus monkey treated with [14C]sunitinib at 6 mg/kg, po administered as single dose by liquid scintillation counting; assay type: ADME, organism-based, Macaca fascicularis; design: dose 6 mg/kg, dosed compound name [14C]Sunitinib, route oral; settings: in vivo; procedure, shortened: as §1
[33] = Drug excretion in feces of female Sprague-Dawley rat treated with [14C]sunitinib at 15 mg/kg, po administered as single dose by liquid scintillation counting; assay type: ADME, organism-based; design: dose 15 mg/kg, dosed compound name [14C]Sunitinib, route oral; settings: in vivo
Procedure, shortened: (§6)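 Female and male rats given one oral gavage dose, 15 mg/kg free base equivalents (50 µCi/kg). Urine and feces collected on dry ice, protected from light, over 0-4, 4-8 and 8-24 h, then daily to 72 h. Urine aliquots counted by liquid scintillation; homogenized feces combusted in oxygen before counting. Counts 5 min, external quench correction.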

[34] = Drug excretion in urine of female Sprague-Dawley rat treated with [14C]sunitinib at 15 mg/kg, po administered as single dose by liquid scintillation counting; assay type: ADME, organism-based; design: dose 15 mg/kg, dosed compound name [14C]Sunitinib, route oral; settings: in vivo; procedure, shortened: as §6
[35] = Drug excretion in feces of male Sprague-Dawley rat treated with [14C]sunitinib at 15 mg/kg, po administered as single dose by liquid scintillation counting; assay type: ADME, organism-based; design: dose 15 mg/kg, dosed compound name [14C]Sunitinib, route oral; settings: in vivo; procedure, shortened: as §6
[36] = Drug excretion in urine of male Sprague-Dawley rat treated with [14C]sunitinib at 15 mg/kg, po administered as single dose by liquid scintillation counting; assay type: ADME, organism-based; design: dose 15 mg/kg, dosed compound name [14C]Sunitinib, route oral; settings: in vivo; procedure, shortened: as §6
[37] = Drug excretion in urine of human treated with [14C]sunitinib at 50 mg, po administered as single dose by liquid scintillation counting; settings: in vivo

## CCNCC(O)NC(=O)c1c(C)[nH]c(/C=C2\C(=O)Nc3ccc(F)cc32)c1C (stereo not drawn)
[1]
  Compound recovery: 0.8%
[2]
  Compound recovery: 1%
[3]
  Compound recovery: metabolite_not_detected

## CCNCCNC(=O)c1c(C)[nH]c(/C=C2\C(=O)Nc3ccc(F)cc32)c1C
[4]
  Compound recovery: 18.5%
[5]
  Compound recovery: 0.5%
[6]
  Compound recovery: 1.4%
Rattus norvegicus [7]
  Cmax: 1412 ng/mL
Rattus norvegicus [8]
  Tmax: 7 h
Rattus norvegicus [9]
  AUC: 37225 ng·h/mL
Rattus norvegicus [10]
  t1/2 lambda z: 9 h
Rattus norvegicus [11]
  Cmax: 4561 ng/mL
Rattus norvegicus [12]
  Tmax: 6 h
Rattus norvegicus [13]
  AUC: 68854 ng·h/mL
Rattus norvegicus [14]
  t1/2 lambda z: 7.1 h
Rattus norvegicus [15]
  Cmax: 450 ng/mL
Rattus norvegicus [16]
  Tmax: 3 h
Rattus norvegicus [17]
  AUC: 6724 ng·h/mL
Homo sapiens [18]
  Cmax: 6.2 ng/mL
Homo sapiens [19]
  Tmax: 6.7 h
Homo sapiens [20]
  AUC: 592.6 ng·h/mL
Homo sapiens [21]
  beta t1/2: 93.2 h
Cynomolgus monkey [22]
  Cmax: 54 ng/mL
Cynomolgus monkey [23]
  Tmax: 7 h
Cynomolgus monkey [24]
  AUC: 1272 ng·h/mL
Cynomolgus monkey [25]
  beta t1/2: 19 h
Cynomolgus monkey [26]
  Cmax: 67 ng/mL
Cynomolgus monkey [27]
  Tmax: 8 h
Cynomolgus monkey [28]
  AUC: 1383 ng·h/mL
Cynomolgus monkey [29]
  beta t1/2: 19 h
[30]
  Retention_time: 2.5 min
Rattus norvegicus [31]
  t1/2 lambda z: 8.4 h
[32]
  Compound recovery: 1.1%
[33]
  Compound recovery: 32.1%
[34]
  Compound recovery: 1.4%
[35]
  Compound recovery: 21%
[36]
  Compound recovery: 1.7%
[3]
  Compound recovery: 25%
[37]
  Compound recovery: 6.9%
